For one test, the target named is Adenosine A2 receptor (Homo sapiens, UniProt P29275+P29274). Description: Inhibition of NECA binding to adenosine A2 receptor mediates reduced adenylate cyclase activity in human platelets.
Test [1] addresses T1, Adenosine receptor A1 (Bos taurus, UniProt P28190).
T1 sequence (P28190 whole entry): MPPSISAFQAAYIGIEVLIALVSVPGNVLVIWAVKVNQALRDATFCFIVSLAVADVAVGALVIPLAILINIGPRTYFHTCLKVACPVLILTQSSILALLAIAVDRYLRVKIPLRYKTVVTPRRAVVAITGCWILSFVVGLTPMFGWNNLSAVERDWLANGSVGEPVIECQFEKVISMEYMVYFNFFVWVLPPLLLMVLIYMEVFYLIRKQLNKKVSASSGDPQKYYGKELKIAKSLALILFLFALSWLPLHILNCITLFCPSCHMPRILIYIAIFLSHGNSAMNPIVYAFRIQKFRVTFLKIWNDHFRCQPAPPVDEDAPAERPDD
Description: Displacement of [125-I]-labeled aminobenzyl adenosine binding to adenosine A1 receptor of bovine brain membranes. The test is classed as cell membranes. In short, it runs like this:
(§1)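 Bovine cerebral cortex membranes, pretreated with EDTA, at 0.5 mg protein/mL in 10 mM HEPES, 1 mM EDTA, 0.1 mM benzamidine, pH 7.4. Incubated 2-3 h at 21 °C, then filtered and washed with ice-cold 10 mM Tris-HCl pH 7.4. Nonspecific binding by 100 μM PIA, 1 mM theophylline or 1 μM IIIa.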

Test [2] deals with T1, Adenosine receptor A1. Description: Binding affinity for adenosine A1 receptor as inhibition of [125-I]-labeled aminobenzyl adenosine binding to bovine brain membranes. The format is cell membranes. In short, it runs like this:
as §1

Test [3] concerns the target T1, Adenosine receptor A1. Description: Binding affinity for adenosine A1 receptor using [125-I]-labeled aminobenzyl adenosine in bovine brain membranes. The format is cell membranes. Put shortly: as §1
Test [4] has as its target T2, Adenosine receptor A1 (Rattus norvegicus, UniProt P25099).
T2 sequence (P25099 whole entry): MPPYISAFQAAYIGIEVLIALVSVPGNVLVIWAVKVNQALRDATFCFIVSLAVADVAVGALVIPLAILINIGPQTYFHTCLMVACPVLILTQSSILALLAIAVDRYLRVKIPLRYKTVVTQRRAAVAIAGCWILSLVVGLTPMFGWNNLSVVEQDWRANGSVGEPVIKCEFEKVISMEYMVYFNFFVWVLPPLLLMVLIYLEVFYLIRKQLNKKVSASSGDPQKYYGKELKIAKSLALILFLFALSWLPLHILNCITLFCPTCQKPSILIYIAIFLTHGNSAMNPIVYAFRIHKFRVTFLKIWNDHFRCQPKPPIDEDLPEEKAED
Description: Binding affinity to adenosine A1 receptor of rat brain membranes with 1 M NaCl by inhibition of [125-I]-IIIa binding.

In test [5] the target is T2, Adenosine receptor A1.

Where only a bound is given, the exact number is not on record here.

As usually defined, the Ki is a dissociation constant, usually derived from enzyme kinetics or from competition with a known ligand. Low values mean tighter binding, high ones weaker binding. In general, Kd refers to the concentration at which binding is half-saturated. Turning to `CCCn1c(=O)c2nc(-c3ccc(OCC(=O)O)cc3)[nH]c2n(CCc2ccc(N)c(I)c2)c1=O`, the Ki on Adenosine A2 receptor was 5.3 µM. Moreover, on Adenosine receptor A1 [1], the equilibrium dissociation constant (Kd) is 29 nM.
Taken in the same sequence, the figures for `Nc1ccc(CCn2c(=O)c3nc(-c4ccc(OCC(=O)O)cc4)[nH]c3n(CCc3ccc(N)cc3)c2=O)cc1` were more than 100 µM and 3590 nM.
At Adenosine A2 receptor, `CCCn1c(=O)n(Cc2ccc(N=[N+]=[N-])c(I)c2)c(=O)c2[nH]c(-c3ccc(OCC(=O)O)cc3)nc21` yielded an inhibition constant Ki of 5.3 µM. On Adenosine receptor A1 [2], this molecule registered a Kd of 960 nM.
For `CCCn1c(=O)c2nc(-c3ccc(OCC(=O)O)cc3)[nH]c2n(Cc2ccc(N=[N+]=[N-])c(I)c2)c1=O`, at Adenosine A2 receptor, the inhibition constant Ki is 2.1 µM. Moreover, on Adenosine receptor A1 [3], the equilibrium dissociation constant (Kd) is 55 nM.
Consider `CCCn1c(=O)n(CCc2ccc(N)c(I)c2)c(=O)c2[nH]c(-c3ccc(OCC(=O)O)cc3)nc21`, for which the Ki at Adenosine A2 receptor worked out at 20 µM. On Adenosine receptor A1 [1], the Kd was 3100 nM.
At Adenosine A2 receptor, `CCCn1c(=O)n(Cc2ccc(N)c(I)c2)c(=O)c2[nH]c(-c3ccc(OCC(=O)O)cc3)nc21` showed a Ki of 1.8 µM. Moreover, on Adenosine receptor A1 [1], the dissociation constant (Kd) is 160 nM.
Taken in the same sequence, the figures for `CCCn1c(=O)n(CCc2ccc(N)cc2)c(=O)c2[nH]c(-c3ccc(OCC(=O)O)cc3)nc21` were 11.5 µM and 2300 nM.
In general, IC50 refers to the concentration at which inhibition is half-maximal. `CCCn1c(=O)n(Cc2ccc(N)cc2)c(=O)c2[nH]c(-c3ccc(OCC(=O)O)cc3)nc21` showed a Ki at Adenosine A2 receptor of 23 µM. In addition, the IC50 was found to be 5.2 nM on Adenosine receptor A1 [4] and 44 nM against Adenosine receptor A1 [5]. At Adenosine receptor A1 [1], this molecule had an equilibrium dissociation constant (Kd) of 44 nM.
For `CCCn1c(=O)c2nc(-c3ccc(OCC(=O)O)cc3)[nH]c2n(CCc2ccc(N=[N+]=[N-])c(I)c2)c1=O`, the Ki at Adenosine A2 receptor came to 5.4 µM. This molecule registered a dissociation constant Kd at Adenosine receptor A1 [1] of 24 nM.
The molecule `CCCn1c(=O)c2[nH]c(-c3ccc(OCC(=O)O)cc3)nc2n(CCC)c1=O` had a Kd at Adenosine receptor A1 [2] of 17 nM.
On Adenosine A2 receptor, `CCCn1c(=O)c2nc(-c3ccc(OCC(=O)O)cc3)[nH]c2n(Cc2ccc(N)cc2)c1=O` had a Ki of 1 µM. Further, the IC50 was found to be 3.4 nM at Adenosine receptor A1 [4] and 64 nM on Adenosine receptor A1 [5]. This molecule displayed a dissociation constant (Kd) on Adenosine receptor A1 [1] of 32 nM.
For `CCCn1c(=O)c2nc(-c3ccc(OCC(=O)O)cc3)[nH]c2n(CCc2ccc(N)cc2)c1=O`, in that order: 11.5 µM, 3.4 nM, 37 nM and 60 nM.
`CCCn1c(=O)n(CCc2ccc(N=[N+]=[N-])c(I)c2)c(=O)c2[nH]c(-c3ccc(OCC(=O)O)cc3)nc21`: the inhibition constant (Ki) at Adenosine A2 receptor is 12.3 µM. Further, binding on Adenosine receptor A1 [2] was characterised by a dissociation constant (Kd) of 2860 nM.
The molecule `CCCn1c(=O)c2nc(-c3ccc(OCC(=O)O)cc3)[nH]c2n(Cc2ccc(N)c(I)c2)c1=O` registered an inhibitory constant (Ki) at Adenosine A2 receptor of 0.7 µM. Moreover, the IC50 at Adenosine receptor A1 [4] amounted to 3 nM; against Adenosine receptor A1 [5] it was 37 nM. The molecule also had a Kd on Adenosine receptor A1 [1] of 37 nM.

The values above are taken from ChEMBL document CHEMBL1124076, “125I-labeled 8-phenylxanthine derivatives: antagonist radioligands for adenosine A1 receptors” (J Med Chem, 1988).
